Active and inactive are the calls of the source. No cut-off for these calls is given here.
Assays:
Staphylococcus aureus [1] = experiment: Antimicrobial activity against Staphylococcus aureus NE163 harboring single transposon insertion mutation in aureolysin at 30 uM incubated for 18 hrs relative to control; type: functional
Method in brief: (§1)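 CA-MRSA USA300 LAC derivative JE2 and single transposon insertion mutants derived from JE2, each lacking an extracellular protease gene, were exposed to peptides up to 30 μM. The read-out was percent growth inhibition. Peptides were dissolved in PBS, and tests were run in triplicate.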

Staphylococcus aureus [2] = experiment: Antimicrobial activity against Staphylococcus aureus NE1506 harboring single transposon insertion mutation in V8 protease at 30 uM incubated for 18 hrs relative to control; type: functional; method in brief: as §1
Staphylococcus aureus [3] = experiment: Antimicrobial activity against Staphylococcus aureus NE1740 harboring single transposon insertion mutation in staphopain A at 30 uM incubated for 18 hrs relative to control; type: functional; method in brief: as §1
Staphylococcus aureus [4] = experiment: Antimicrobial activity against Staphylococcus aureus NE934 harboring single transposon insertion mutation in staphopain B at 30 uM incubated for 18 hrs relative to control; type: functional; method in brief: as §1
[5] = Hemolytic activity against human RBC incubated for 1 hr by microplate reader analysis; type: toxicity, cell-based, Erythrocyte; conditions: red blood cells (erythrocytes)
Method in brief: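 Human red blood cells exposed to peptides up to 50 μM; hemolysis measured, IC50 derived where reached.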

[6] = Stability in simulated pore POPC lipid bilayer membrane; type: physicochemical
Method in brief: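 Coarse-grained MD with the "scaled" Martini force field, peptides in POPC membrane, 51 μs. Counts transmembrane peptides at 51 μs. Water beads within 2 nm vertically of membrane centre and peptide–peptide interaction energy averaged over 48–51 μs. Contacts (salt bridge or stacking) scored below 0.8 nm and called stable if present ≥50% of the time.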

Acinetobacter baumannii [7] = experiment: Antimicrobial activity against colistin/meropenem-resistant Acinetobacter baumannii GSAB 164 incubated for 18 to 20 hrs by broth microdilution assay; type: functional; conditions: time 18-20 hrs
Method in brief: (§2)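 Broth microdilution assay. MIC was taken as the lowest peptide concentration that inhibited visible growth of the bacteria. Peptides were dissolved in PBS, and experiments were run in triplicate.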

Escherichia coli [8] = experiment: Antimicrobial activity against Escherichia coli ATCC 25922 incubated for 18 to 20 hrs by broth microdilution assay; type: functional; conditions: time 18-20 hrs; method in brief: as §2
Acinetobacter baumannii [9] = experiment: Antimicrobial activity against Acinetobacter baumannii CIP7010 incubated for 16 to 20 hrs; type: functional; conditions: time 16-20 hrs; method in brief: as §2
[10] = Toxicity against reconstructed human skin model assessed as irritation at 50 uM incubated for 1 hr followed by compound washout measured after 42 hrs by MTT assay; type: tissue-based, Skin of body
Method in brief: (§3)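 Reconstructed human epidermis with stratum corneum, per OECD TG 439 skin irritation guideline. Tissues exposed 1 h to peptide at 50 μM, then 42 h post-treatment incubation. Viability read by MTT. Controls were SDS and melittin.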

[11] = Toxicity against reconstructed human skin model assessed as tissue viability at 50 uM incubated for 1 hr followed by compound washout measured after 42 hrs by MTT assay; type: tissue-based, Skin of body; conditions: read-out: Activity; method in brief: as §3
[12] = Stability in human serum assessed as half life at 10 mg/ml by UPLC-MS analysis; type: ADME, cell-free
Method in brief: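 Peptides dissolved in PBS and incubated in 25% human serum. Intact peptide remaining followed over time to at least 6 h; half-life taken as time to 50% stability.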

Acinetobacter baumannii [13] = experiment: Anti-infective activity against Acinetobacter baumannii ATCC 19606 infected in neutropenic CD-1 mouse deep thigh infection model assessed as reduction in bacterial load at 0.17 mg/kg, ip measured after 4 days; type: functional, organism-based; conditions: time 4.0 day
Method in brief: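 Neutropenic mice infected intramuscularly in right thigh with 10⁶ cells per mL A. baumannii ATCC 19606; single intraperitoneal peptide dose at 10× MIC; bacterial load determined 4 days after treatment (euthanized day 8); n = 6 per group from three inocula; one-way ANOVA with Dunnett's test versus untreated.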

[14] = Toxicity in neutropenic CD-1 mouse deep thigh infection model infected with Acinetobacter baumannii ATCC 19606 assessed as body weight change at 0.17 mg/kg, ip measured after 4 days; type: organism-based; conditions: in vivo, 96 h, time 4 day
Method in brief: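 Neutropenic mice infected intramuscularly in the right thigh with 10⁶ cells per mL of A. baumannii ATCC 19606. […] Body weight monitored for toxicity. Euthanasia 4 days post-infection (day 8). n = 6 per group, from three inocula.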

Mus musculus [15] = experiment: Induction of wound healing activity in immunosuppressed Balb/c mouse excisional dorsal wound infection model infected with Acinetobacter baumannii NCTC 13301 assessed as reduction in necrosis of epidermal tissue at wound edges at about 10 mg/kg treated for 7 days once daily; type: functional, organism-based; conditions: time 7.0 day
Mus musculus [16] = experiment: Induction of wound healing activity in immunosuppressed Balb/c mouse excisional dorsal wound infection model infected with Acinetobacter baumannii NCTC 13301 assessed as reduction in wound expansion at about 10 mg/kg treated for 7 days once daily; type: functional, organism-based; conditions: time 7.0 day
Mus musculus [17] = experiment: Induction of wound healing activity in immunosuppressed Balb/c mouse excisional dorsal wound infection model infected with Acinetobacter baumannii NCTC 13301 assessed as decrease in serocellular crust at about 10 mg/kg treated for 7 days once daily measured after 20 days; type: functional, organism-based; conditions: time 20.0 day
[18] = Toxicity in immunosuppressed Balb/c mouse excisional dorsal wound infection model infected with Acinetobacter baumannii NCTC 13301 assessed as body weight loss at about 10 mg/kg treated for 7 days once daily measured after 45 days; type: organism-based; conditions: in vivo, 1080 h, time 45 day
Method in brief: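 Excisional dorsal wound model in immunosuppressed mice infected with 5 × 10⁴ cells per mL of A. baumannii. Treated, PBS-treated and untreated groups were compared. Body weight and survival were followed for 45 days.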

[19] = Toxicity in immunosuppressed Balb/c mouse excisional dorsal wound infection model infected with Acinetobacter baumannii NCTC 13301 assessed as decrease in animal survival at about 10 mg/kg treated for 7 days once daily measured after 45 days; type: organism-based; conditions: in vivo, 1080 h, time 45 day
Enterococcus faecium = experiment: Depolarization of cytoplasmic membrane in Enterococcus faecium ATCC 700221 at MIC measured for 45 mins by DiSC3-(5) dye based assay; type: functional, organism-based
Method in brief: (§4)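 Bacteria loaded with membrane-potential dye DiSC3-(5), then treated with peptide at its MIC for the respective strain; depolarization read as rise in dye fluorescence; polymyxin B and levofloxacin as reference antibiotics.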

Staphylococcus aureus [20] = experiment: Depolarization of cytoplasmic membrane in Staphylococcus aureus ATCC 12600 at MIC measured for 45 mins by DiSC3-(5) dye based assay; type: functional, organism-based; method in brief: as §4
Klebsiella pneumoniae [21] = experiment: Depolarization of cytoplasmic membrane in Klebsiella pneumoniae ATCC 13883 at MIC measured for 45 mins by DiSC3-(5) dye based assay; type: functional, organism-based; method in brief: as §4
Acinetobacter baumannii [22] = experiment: Depolarization of cytoplasmic membrane in Acinetobacter baumannii ATCC 19606 at MIC measured for 45 mins by DiSC3-(5) dye based assay; type: functional, organism-based; method in brief: as §4
Pseudomonas aeruginosa [23] = experiment: Depolarization of cytoplasmic membrane in Pseudomonas aeruginosa PAO1 at MIC measured for 45 mins by DiSC3-(5) dye based assay; type: functional, organism-based; method in brief: as §4
Escherichia coli [24] = experiment: Depolarization of cytoplasmic membrane in Escherichia coli ATCC 11775 at MIC measured for 45 mins by DiSC3-(5) dye based assay; type: functional, organism-based; method in brief: as §4
Klebsiella pneumoniae [25] = experiment: Induction of outer membrane permeabilization in Klebsiella pneumoniae ATCC 13883 measured for 20 mins by NPN uptake assay; type: functional, organism-based
Method in brief: (§5)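 Outer-membrane permeabilization of Gram-negative bacteria read as rise in fluorescence of the lipophilic dye NPN, which enters only when outer-membrane integrity is compromised. Peptides applied at their MIC against the respective strain; polymyxin B and levofloxacin as reference antibiotics. Triplicates.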

Acinetobacter baumannii [26] = experiment: Induction of outer membrane permeabilization in Acinetobacter baumannii ATCC 19606 measured for 20 mins by NPN uptake assay; type: functional, organism-based
Pseudomonas aeruginosa [27] = experiment: Induction of outer membrane permeabilization in Pseudomonas aeruginosa PAO1 measured for 20 mins by NPN uptake assay; type: functional, organism-based; method in brief: as §5
Escherichia coli [28] = experiment: Induction of outer membrane permeabilization in Escherichia coli ATCC 11775 measured for 20 mins by NPN uptake assay; type: functional, organism-based
Lipid bilayer = experiment: Induction of pore formation in POPC/POPG SLBs at 1 uM measured for 2 hrs by real-time AFM analysis; conditions: filed as activator
Method in brief: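 Real-time AFM topography of supported lipid bilayers of POPC:POPG 1:1 mol/mol, checked defect-free and vesicle-free before peptide addition. P:L 1:500, final peptide 1 μM. Images at 1 × 1 μm², 400 × 400 nm² and 200 × 200 nm², height scale 2 nm. Pores followed over 2 h.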

Escherichia coli [29] = experiment: Antimicrobial activity against Escherichia coli TOP10 at pH 6 to 8; type: functional, organism-based
Method in brief: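 E. coli TOP10 broth microdilution with growth medium at pH 8 and pH 6; MIC taken as lowest concentration inhibiting visible growth.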

H-KKKKLKKILKKLFNFINNLDNNLNDIKNNK-NH2 showed an inhibition at 30 µM (Staphylococcus aureus [1]) of less than 45%, an inhibition at 30 µM (Staphylococcus aureus [2]) of less than 45% and an inhibition at 30 µM (Staphylococcus aureus [3]) of less than 45%. The inhibition at 30 µM (Staphylococcus aureus [4]) was less than 45%.
In the case of H-KKKKLKKILKKLFQFIDQLINDLQNIKKKK-NH2, the IC50 at 1 h [5] is reported as greater than 50 µM.
For H-KKKKLKKILKKLFQFINQLDNQLQDFKQNK-OH, the Stability [6] was “Stable” and the IC50 at 1 h [5] was greater than 50 µM.
Substance H-KKKKLKKILKKLFQFINQLDNQLQDIKKKK-NH2 has an IC50 at 1 h [5] greater than 50 µM, an MIC (Acinetobacter baumannii [7]) of 1 µM and an MIC (Escherichia coli [8]) of 1 µM. The MIC (Acinetobacter baumannii [9]) was 0.5 µM, the inhibition at 30 µM (Staphylococcus aureus [1]) was less than 45% and the inhibition at 30 µM (Staphylococcus aureus [2]) was less than 45%. For the same substance, the inhibition at 30 µM (Staphylococcus aureus [3]) was less than 45%, the inhibition at 30 µM (Staphylococcus aureus [4]) was less than 45% and the Activity [10] was “Non-Toxic”. The viability at 1 h, 50 µM [11] was 100%, the half-life at 10 mg/ml [12] was greater than 6 h and the Activity (Acinetobacter baumannii [13]) was “inactive”. The Activity [14] was “Non-Toxic”, the Activity (Mus musculus [15]) was “Active” and the Activity (Mus musculus [16]) was “Active”. The Activity (Mus musculus [17]) was “inactive”, the Activity [18] was “Toxic” and the Activity [19] was “Toxic”. For the same substance, the Activity (Enterococcus faecium) was “Active”, the Activity (Staphylococcus aureus [20]) was “Active” and the Activity (Klebsiella pneumoniae [21]) was “Active”. For the same substance, the Activity (Acinetobacter baumannii [22]) was “Active”, the Activity (Pseudomonas aeruginosa [23]) was “Active” and the Activity (Escherichia coli [24]) was “Active”. The Activity (Klebsiella pneumoniae [25]) was “Active”, the Activity (Acinetobacter baumannii [26]) was “inactive” and the Activity (Pseudomonas aeruginosa [27]) was “Active”. The Activity (Escherichia coli [28]) was “Active”, the Activity (Lipid bilayer) was “Active” and the Activity (Escherichia coli [29]) was “Active”.
Work on H-KKKKLKKILKKLFQFINQLDNQLQDIKQNK-OH yielded an IC50 at 1 h [5] greater than 50 µM.

From ChEMBL document CHEMBL5576140, “Computational Design of Pore-Forming Peptides with Potent Antimicrobial and Anticancer Activities” (J Med Chem, 2024)
